Key:
[1] = target: T1, Gamma-aminobutyric acid receptor subunit alpha-5/beta-2/gamma-2 (Homo sapiens, UniProt P18507+P31644+P47870); test: Antagonist activity at human alpha5beta2gamma2 GABAA receptor expressed in HEK293 cells by FMP assay; assay type: cell-based
T1 sequence (P47870 whole entry): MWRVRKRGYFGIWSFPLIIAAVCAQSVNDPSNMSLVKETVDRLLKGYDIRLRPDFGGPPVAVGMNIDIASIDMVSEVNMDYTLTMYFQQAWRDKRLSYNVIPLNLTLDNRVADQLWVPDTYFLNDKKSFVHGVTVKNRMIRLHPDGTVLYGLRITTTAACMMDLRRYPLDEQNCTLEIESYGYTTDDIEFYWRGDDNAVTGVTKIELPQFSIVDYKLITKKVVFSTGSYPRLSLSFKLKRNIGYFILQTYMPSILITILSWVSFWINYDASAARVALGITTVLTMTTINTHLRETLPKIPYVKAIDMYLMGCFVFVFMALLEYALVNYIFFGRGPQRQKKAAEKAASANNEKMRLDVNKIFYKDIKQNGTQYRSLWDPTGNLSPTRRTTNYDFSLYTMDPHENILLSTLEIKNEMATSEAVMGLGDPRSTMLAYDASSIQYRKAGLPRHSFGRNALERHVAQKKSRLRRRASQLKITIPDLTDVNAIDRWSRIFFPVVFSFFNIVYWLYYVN
T1 sequence (P18507 whole entry): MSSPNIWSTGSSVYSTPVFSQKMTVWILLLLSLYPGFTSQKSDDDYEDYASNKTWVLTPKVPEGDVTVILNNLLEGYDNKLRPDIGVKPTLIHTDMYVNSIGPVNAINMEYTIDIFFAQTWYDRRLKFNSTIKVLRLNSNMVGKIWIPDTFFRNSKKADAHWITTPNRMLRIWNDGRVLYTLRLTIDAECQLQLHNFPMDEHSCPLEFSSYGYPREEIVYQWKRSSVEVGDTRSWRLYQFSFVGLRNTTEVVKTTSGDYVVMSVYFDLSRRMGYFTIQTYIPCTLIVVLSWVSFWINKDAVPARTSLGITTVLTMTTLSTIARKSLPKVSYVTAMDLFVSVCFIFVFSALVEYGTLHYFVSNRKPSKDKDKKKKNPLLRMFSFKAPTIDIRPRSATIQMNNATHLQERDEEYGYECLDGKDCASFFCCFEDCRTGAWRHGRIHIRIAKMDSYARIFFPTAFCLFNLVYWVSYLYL
T1 sequence (P31644 whole entry): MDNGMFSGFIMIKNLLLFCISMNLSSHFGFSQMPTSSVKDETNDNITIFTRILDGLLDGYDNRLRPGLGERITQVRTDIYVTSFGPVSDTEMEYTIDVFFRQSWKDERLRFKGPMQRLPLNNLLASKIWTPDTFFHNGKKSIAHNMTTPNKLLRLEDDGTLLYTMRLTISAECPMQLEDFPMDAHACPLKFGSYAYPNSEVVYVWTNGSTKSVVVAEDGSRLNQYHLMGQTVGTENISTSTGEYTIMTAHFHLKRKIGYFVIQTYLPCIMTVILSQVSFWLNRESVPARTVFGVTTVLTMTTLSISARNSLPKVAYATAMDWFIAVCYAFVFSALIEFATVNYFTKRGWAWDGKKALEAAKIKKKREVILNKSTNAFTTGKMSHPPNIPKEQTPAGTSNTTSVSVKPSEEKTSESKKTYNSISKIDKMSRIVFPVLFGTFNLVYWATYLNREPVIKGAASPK
Procedure, shortened: (§1)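 Human αβγ2 receptors in HEK293 cells: α1β2γ2 stably expressed, other αβγ2 subtypes transiently transfected into HEK293 Flp-In background cells (α:β:γ 1:1:2). FLIPR membrane potential assay with ΔRFU baseline to peak/plateau and GABA EC80 as agonist. IC50 from a four-parameter fit, at least three independent experiments.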

[2] = target: T2, GABA A receptor alpha-2/beta-2/gamma-2 (Homo sapiens, UniProt P18507+P47869+P47870); test: Antagonist activity at human alpha2beta2gamma2 GABAA receptor expressed in HEK cells by FMP assay; assay type: cell-based; procedure, shortened: as §1
T2 sequence (P47870 whole entry): T1 sequence (P47870 whole entry)
T2 sequence (P18507 whole entry): T1 sequence (P18507 whole entry)
T2 sequence (P47869 whole entry): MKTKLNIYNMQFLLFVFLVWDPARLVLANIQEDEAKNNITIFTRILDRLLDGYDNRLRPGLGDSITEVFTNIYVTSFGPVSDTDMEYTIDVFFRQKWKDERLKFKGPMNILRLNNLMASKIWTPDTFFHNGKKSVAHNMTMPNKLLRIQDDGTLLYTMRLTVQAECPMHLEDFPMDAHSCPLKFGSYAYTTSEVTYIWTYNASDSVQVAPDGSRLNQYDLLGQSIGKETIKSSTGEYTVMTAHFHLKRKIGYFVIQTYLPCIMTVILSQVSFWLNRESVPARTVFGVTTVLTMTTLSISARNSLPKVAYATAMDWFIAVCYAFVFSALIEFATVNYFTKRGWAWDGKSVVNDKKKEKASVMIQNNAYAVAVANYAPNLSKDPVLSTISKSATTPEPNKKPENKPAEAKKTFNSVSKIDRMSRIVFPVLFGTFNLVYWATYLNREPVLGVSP

Row | Structure (SMILES) | IC50 [1] [nM] | IC50 ([1]; read-out: pIC50 (converted)) [nM] | IC50 [2] [nM] | IC50 ([2]; read-out: pIC50 (converted)) [nM]
1 | Cc1ccc(C(=O)N2CCC3(CCNCC3)CC2)cc1 | 1500 | 1450 | – | –
2 | Cc1cccc(C(=O)N2CCC3(CCNCC3)CC2)c1 | 540 | 537 | – | –
3 | CC(=O)Nc1cccc(C(=O)N2CCC3(CCNCC3)CC2)c1 | – | – | 2960 | 2950
4 | O=C(Nc1cccc(C(=O)N2CCC3(CCNCC3)CC2)c1)c1cccs1 | – | – | 320 | 324

From ChEMBL document CHEMBL5096209, “Structure-Activity Studies of 3,9-Diazaspiro[5.5]undecane-Based γ-Aminobutyric Acid Type A Receptor Antagonists with Immunomodulatory Effect” (J Med Chem, 2021)
